Key:
Assay type in all cases: functional, cell-based
[1] = test system: A549; test: Anticancer activity against human A549 cells after 48 hrs by MTT assay; conditions: A549, 48 h
Summary of the method: (§1)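 MTT assay. Cells seeded at 1 × 10⁴/well in DMEM with 10% FBS and held 24 h at 37 °C in CO₂. Compounds were diluted in culture medium and added alongside vehicle controls, then incubated 48 h. MTT (5 mg/ml stock) was added for 4 h. Supernatant was removed, formazan dissolved in DMSO, and absorbance read at 540 nm.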

[2] = test system: A-375; test: Anticancer activity against human A375 cells after 48 hrs by MTT assay; conditions: A-375, 48 h; summary of the method: as §1
[3] = test system: MCF7; test: Anticancer activity against human MCF7 cells after 48 hrs by MTT assay; conditions: MCF7, 48 h; summary of the method: as §1
[4] = test system: HT-29; test: Anticancer activity against human HT-29 cells after 48 hrs by MTT assay; conditions: HT-29, 48 h; summary of the method: as §1
[5] = test system: ACHN; test: Anticancer activity against human ACHN cells after 48 hrs by MTT assay; summary of the method: as §1

| SMILES | IC50 [1] [µM] | IC50 [2] [µM] | IC50 [3] [µM] | IC50 [4] [µM] | IC50 [5] [µM] |
| --- | --- | --- | --- | --- | --- |
| COc1cc(C(=O)/C=C/c2cccc(OCCCCCC(=O)N[C@@H]3c4cc5c(cc4[C@@H](c4cc(OC)c(OC)c(OC)c4)[C@H]4C(=O)OC[C@@H]43)OCO5)c2)cc(OC)c1OC | 14.7 | 11.5 | 8.3 | 21.1 | 20.8 |
| COc1cccc(C(=O)/C=C/c2ccc(OCCCCCC(=O)N[C@@H]3c4cc5c(cc4[C@@H](c4cc(OC)c(OC)c(OC)c4)[C@H]4C(=O)OC[C@@H]43)OCO5)c(OC)c2)c1 | 14.4 | 20.1 | 17.5 | 11.9 | 13.7 |
| COc1cc(/C=C/C(=O)c2cc(OC)c(OC)c(OC)c2)ccc1OCCCCCC(=O)N[C@@H]1c2cc3c(cc2[C@@H](c2cc(OC)c(OC)c(OC)c2)[C@H]2C(=O)OC[C@@H]21)OCO3 | 13.6 | 9.8 | 10.2 | 12.1 | 19.5 |
| COc1ccc(/C=C/C(=O)c2cc(OC)c(OC)c(OC)c2)cc1OCCCCCC(=O)N[C@@H]1c2cc3c(cc2[C@@H](c2cc(OC)c(OC)c(OC)c2)[C@H]2C(=O)OC[C@@H]21)OCO3 | 16.7 | 10.3 | 12.6 | 6.47 | 13.4 |
| COc1cc(/C=C/C(=O)c2cccc([N+](=O)[O-])c2)ccc1OCC(=O)N[C@@H]1c2cc3c(cc2[C@@H](c2cc(OC)c(OC)c(OC)c2)[C@H]2C(=O)OC[C@@H]21)OCO3 | 9 | 5.3 | 6.7 | 8.41 | 13.2 |
| COc1cc(C(=O)/C=C/c2ccc(OCC(=O)N[C@@H]3c4cc5c(cc4[C@@H](c4cc(OC)c(OC)c(OC)c4)[C@H]4C(=O)OC[C@@H]43)OCO5)cc2)cc(OC)c1OC | 19.1 | 25.8 | 24.2 | 12.4 | 10.2 |
| COc1cc(/C=C/C(=O)c2ccc(F)cc2)ccc1OCC(=O)N[C@@H]1c2cc3c(cc2[C@@H](c2cc(OC)c(OC)c(OC)c2)[C@H]2C(=O)OC[C@@H]21)OCO3 | 26.4 | 12.2 | 19.1 | 21.6 | 26.7 |
| COc1cc([C@@H]2c3cc4c(cc3[C@H](O)[C@H]3COC(=O)[C@H]23)OCO4)cc(OC)c1OC [PODOFILOX] | 3.75 | 2.62 | 1.18 | 0.78 | 2.12 |
| COc1cc([C@@H]2c3cc4c(cc3[C@@H](NC(=O)/C=C/c3ccc(Cl)c(Cl)c3)[C@H]3COC(=O)[C@H]23)OCO4)cc(OC)c1OC | 8.4 | 13.2 | 20.1 | 21 | 17.7 |
| COc1cc([C@@H]2c3cc4c(cc3[C@@H](NC(=O)/C=C/c3ccc(Cl)cc3)[C@H]3COC(=O)[C@H]23)OCO4)cc(OC)c1OC | 8.8 | 5.7 | 13.7 | 11.4 | 7.54 |
| COc1cc(/C=C/C(=O)N[C@@H]2c3cc4c(cc3[C@@H](c3cc(OC)c(OC)c(OC)c3)[C@H]3C(=O)OC[C@@H]32)OCO4)cc(OC)c1OC | 7.9 | 14 | 17.7 | 8.34 | 13.1 |
| COc1cc(/C=C/C(=O)c2c(C)nc3ccccc3c2C)ccc1OCC(=O)N[C@@H]1c2cc3c(cc2[C@@H](c2cc(OC)c(OC)c(OC)c2)[C@H]2C(=O)OC[C@@H]21)OCO3 | 15.4 | 14.5 | 13.8 | 12.3 | 10.8 |
| O=C(O)/C=C/c1ccccc1 [CINNAMIC ACID] | 87 | 64 | 108 | 114 | 91 |
| COc1cc(/C=C/C(=O)c2c(C)nc3ccccc3c2-c2ccccc2)ccc1OCC(=O)N[C@@H]1c2cc3c(cc2[C@@H](c2cc(OC)c(OC)c(OC)c2)[C@H]2C(=O)OC[C@@H]21)OCO3 | 13.4 | 7.7 | 11.2 | 7.75 | 15.7 |
| COc1cc([C@@H]2c3cc4c(cc3[C@@H](NC(=O)/C=C/c3ccc(F)cc3)[C@H]3COC(=O)[C@H]23)OCO4)cc(OC)c1OC | 6.8 | 9.5 | 14.6 | 7.1 | 18.6 |
| COc1ccc(/C=C/C(=O)c2cc(OC)c(OC)c(OC)c2)cc1OCC(=O)N[C@@H]1c2cc3c(cc2[C@@H](c2cc(OC)c(OC)c(OC)c2)[C@H]2C(=O)OC[C@@H]21)OCO3 | 11.7 | 11.5 | 15.4 | 5.98 | 11.1 |

| SMILES | IC50 [1] [µM] | IC50 [2] [µM] | IC50 [3] [µM] | IC50 [4] [µM] | IC50 [5] [µM] |
| --- | --- | --- | --- | --- | --- |
| COc1cc(/C=C/C(=O)c2ccc(F)cc2)ccc1OCCCCCC(=O)N[C@@H]1c2cc3c(cc2[C@@H](c2cc(OC)c(OC)c(OC)c2)[C@H]2C(=O)OC[C@@H]21)OCO3 | 5.9 | 11.4 | 15.8 | 11.7 | 9.3 |
| COc1cc(/C=C/C(=O)c2cc(OC)c(OC)c(OC)c2)ccc1OCC(=O)N[C@@H]1c2cc3c(cc2[C@@H](c2cc(OC)c(OC)c(OC)c2)[C@H]2C(=O)OC[C@@H]21)OCO3 | 10.7 | 7.8 | 14.9 | 9.54 | 8.51 |
| COc1cccc2c1C(=O)c1c(O)c3c(c(O)c1C2=O)C[C@@](O)(C(=O)CO)C[C@@H]3O[C@H]1C[C@H](N)[C@H](O)[C@H](C)O1 [DOXORUBICIN] | 2.18 | 5.51 | 2.02 | 1.06 | 0.79 |
| O=C(O)/C=C/c1ccc(C(F)(F)F)cc1 | 56 | 91 | 142 | 75 | 128 |
| COc1cc(/C=C/C(=O)c2cccc([N+](=O)[O-])c2)ccc1OCCCCCC(=O)N[C@@H]1c2cc3c(cc2[C@@H](c2cc(OC)c(OC)c(OC)c2)[C@H]2C(=O)OC[C@@H]21)OCO3 | 10.7 | 10.8 | 18.1 | 8.75 | 11.9 |
| COc1cccc(C(=O)/C=C/c2ccc(OCC(=O)N[C@@H]3c4cc5c(cc4[C@@H](c4cc(OC)c(OC)c(OC)c4)[C@H]4C(=O)OC[C@@H]43)OCO5)c(OC)c2)c1 | 9.1 | 13.8 | 21.8 | 8.1 | 13.8 |
| COc1ccc(/C=C/C(=O)N[C@@H]2c3cc4c(cc3[C@@H](c3cc(OC)c(OC)c(OC)c3)[C@H]3C(=O)OC[C@@H]32)OCO4)cc1 | 7.7 | 19.1 | 15.7 | 17.6 | 17.8 |
| COc1cc([C@@H]2c3cc4c(cc3[C@@H](NC(=O)/C=C/c3ccc(Br)cc3)[C@H]3COC(=O)[C@H]23)OCO4)cc(OC)c1OC | 9.5 | 17.8 | 11.2 | 19.2 | 14.3 |
| COc1cc(C(=O)/C=C/c2ccc(OCCCCCC(=O)N[C@@H]3c4cc5c(cc4[C@@H](c4cc(OC)c(OC)c(OC)c4)[C@H]4C(=O)OC[C@@H]43)OCO5)cc2)cc(OC)c1OC | 21.5 | 18.4 | 24.8 | 15.3 | 16.5 |
| COc1ccc(C(=O)/C=C/c2ccc(OCCCCCC(=O)N[C@@H]3c4cc5c(cc4[C@@H](c4cc(OC)c(OC)c(OC)c4)[C@H]4C(=O)OC[C@@H]43)OCO5)c(OC)c2)cc1 | 19 | 13 | 12 | 16 | 10 |
| COc1ccc(C(=O)/C=C/c2ccc(OCC(=O)N[C@@H]3c4cc5c(cc4[C@@H](c4cc(OC)c(OC)c(OC)c4)[C@H]4C(=O)OC[C@@H]43)OCO5)c(OC)c2)cc1 | 8.3 | 9.3 | 16.2 | 16.9 | 16.1 |
| COc1cc(/C=C/C(=O)c2c(C)nc3ccccc3c2-c2ccccc2)ccc1OCCCCCC(=O)N[C@@H]1c2cc3c(cc2[C@@H](c2cc(OC)c(OC)c(OC)c2)[C@H]2C(=O)OC[C@@H]21)OCO3 | 7.7 | 6.8 | 2.2 | 8.9 | 9.46 |
| COc1cc(/C=C/C(=O)c2c(C)nc3ccccc3c2C)ccc1OCCCCCC(=O)N[C@@H]1c2cc3c(cc2[C@@H](c2cc(OC)c(OC)c(OC)c2)[C@H]2C(=O)OC[C@@H]21)OCO3 | 10.6 | 10.3 | 8.6 | 11.8 | 10.7 |
| COc1cc([C@@H]2c3cc4c(cc3[C@@H](NC(=O)/C=C/c3ccc([N+](=O)[O-])cc3)[C@H]3COC(=O)[C@H]23)OCO4)cc(OC)c1OC | 8.2 | 14.5 | 10.1 | 18.1 | 12.8 |
| COc1cc(C(=O)/C=C/c2cccc(OCC(=O)N[C@@H]3c4cc5c(cc4[C@@H](c4cc(OC)c(OC)c(OC)c4)[C@H]4C(=O)OC[C@@H]43)OCO5)c2)cc(OC)c1OC | 16.8 | 18.2 | 24.4 | 15.6 | 9.1 |

Source: ChEMBL document CHEMBL1926683, “Synthesis and anticancer activity of 4β-alkylamidochalcone and 4β-cinnamido linked podophyllotoxins as apoptotic inducing agents” (Eur J Med Chem, 2012)
